In the library only some 5.1% were active in any assay of this set; here they are far more common.
NF-kB expr up: NF-kB expression increase, human neuronal cells; AID 1239; fold change at 12.5 µM; NF-kB reporter expression; active compounds read high; 190,000 tested, 1.6% active; in the data active means fold change above about 3.3
STAT1 act: increases IFN-gamma driven STAT1 reporter signal | AID 932 | activation (% of control), % at 5.5 µM | NIH 3T3 STAT1-luciferase reporter, luminescence; 100% = IFN-gamma alone, no compound | 200,000 tested, 2.6% active;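 active means activation above the screen-wide mean activation plus 3 SD, cut at about 130% in these data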;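 further: raw ratio to IFN-gamma control signal so 100% means no change and 0% no light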
STAT1 inh: STAT1 signaling inhibition. NIH 3T3 STAT1-luciferase reporter, IFN-gamma, luminescence. inhibition, % at 5.5 µM. 200,000 tested, 0.35% active. AID 920;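 active means inhibition above a set limit, the mean inhibition across all tested compounds plus 3 SD, cut at about 34% in these data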;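 further: 0% = IFN-gamma with DMSO and 100% = IFN-gamma with 300 µM nifuroxazide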
STAT3 act: increases IL-6 driven STAT3 reporter signal | U3A cells, IL-6 STAT3-luciferase reporter, luminescence; 100% = signal with IL-6 EC80 alone | activation (% of control), % at 5.6 µM | 190,000 tested, 0.91% active | AID 871;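 active means activation above the screen-wide mean of compound activation plus 3 SD, cut at about 130% in these data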;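 further: 0% = background luminescence of wells with medium and substrate only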
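Assay system – human STAT1-deficient U3A cells with stable STAT3-luciferase reporter · Also added – IL-6 (33 ng/mL) · Schedule – compound 1 h, then IL-6 6 h at 37 °C · Technique – reporter luminescence signal · Evaluation – % activation versus median of IL-6-stimulated wells · Benchmarks – IL-6-only wells as 100% reference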
APP 5'UTR act: activates APP 5'UTR luciferase reporter; SH-SY5Y APP 5'UTR luciferase reporter, luminescence; zero percent = DMSO vehicle wells; activation, % at 2 µM; AID 1276; 190,000 tested, 1% active;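 active means activation above a set limit, based on mean plus 3 SD of controls, cut at about 140% in these data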
STAT3 inh: STAT3 signaling inhibition | U3A cells, IL-6 STAT3-luciferase reporter, luminescence; host cell line lacks STAT1 | 190,000 tested, 0.89% active | inhibition, % at 5.5 µM | AID 862;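 active means inhibition above the mean inhibition across all screened compounds plus 3 SD, cut at about 44% in these data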;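 further: 0% = DMSO only wells and 100% = 100 µM nifuroxazide control wells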
The depositor's hits bear a star.

What do the screens show for `Cc1ccc(NC(=O)/C=C/c2ccc3c(c2)OCO3)nc1`?
NF-kB expr up: 0.97; STAT1 act: 121; STAT1 inh: -24; STAT3 act: 101; APP 5'UTR act: 152*; STAT3 inh: -2

What do the screens show for `Cc1cc(-c2ccccc2)nc(Cl)c1C#N`?
NF-kB expr up: 1.1; STAT1 act: 100; STAT1 inh: 0; STAT3 act: 102; APP 5'UTR act: 21; STAT3 inh: 1

What do the screens show for `C/C(=N\Nc1ccccn1)c1ccc(N2CCOCC2)cc1`?
NF-kB expr up: 3.1; STAT1 act: 141*; STAT1 inh: -45; STAT3 act: 92; APP 5'UTR act: 46; STAT3 inh: 17

How did COCCCn1cnc2oc3nc4ccccc4nc3c2c1=O do in these assays?
NF-kB expr up: 2.3; STAT1 act: 141*; STAT1 inh: -45; STAT3 act: 93; APP 5'UTR act: 166*; STAT3 inh: 12

How did CCOC(=O)CCCCC(=O)c1[nH]c(=O)[nH]c1CSc1nnc2c3cc(Br)ccc3n(C)c2n1 do in these assays?
NF-kB expr up: 0.98; STAT1 act: 104; STAT1 inh: -7; STAT3 act: 134*; APP 5'UTR act: 4; STAT3 inh: -36

What do the screens show for `COc1ccc(NC(=O)N2CCC(n3cnc4ccccc43)CC2)cc1`?
NF-kB expr up: 1; STAT1 act: 101; STAT1 inh: -2; STAT3 act: 101; APP 5'UTR act: 1; STAT3 inh: 10

What do the screens show for `N#CCCN(C(=S)NC(=O)c1ccco1)c1ccccc1F`?
NF-kB expr up: 1.1; STAT1 act: 102; STAT1 inh: -2; STAT3 act: 109; APP 5'UTR act: -5; STAT3 inh: -5

Results for O=C(CCC1CCCN(C(=O)C2(c3ccccc3)CC2)C1)N1CCN(c2ccccn2)CC1 (stereo not drawn) ?
NF-kB expr up: 1.1; STAT1 act: 100; STAT1 inh: -1; STAT3 act: 97; APP 5'UTR act: 1; STAT3 inh: 7

What do the screens show for `S=C(Nc1ccccc1Cl)NC1CC2CCCC(C1)N2C1CC1` (stereo not drawn)?
NF-kB expr up: 0.96; STAT1 act: 94; STAT1 inh: 5; STAT3 act: 101; APP 5'UTR act: 2; STAT3 inh: 6

What do the screens show for `O=C(CC(Nc1ccc(F)cc1)C(=O)O)c1ccccc1` (stereo not drawn)?
NF-kB expr up: 5.7*; STAT1 act: 148*; STAT1 inh: -52; STAT3 act: 55; APP 5'UTR act: 89; STAT3 inh: 54*

How did CCOc1ccc(NC(=O)c2ccc(CC)s2)c([N+](=O)[O-])c1 do in these assays?
NF-kB expr up: 1.8; STAT1 act: 133*; STAT1 inh: -39; STAT3 act: 99; APP 5'UTR act: 79; STAT3 inh: 6

Results for COc1ccccc1-c1ccc(=O)n(CC(=O)NC2CCc3ccccc32)n1 (stereo not drawn) ?
NF-kB expr up: 1.4; STAT1 act: 101; STAT1 inh: -3; STAT3 act: 95; APP 5'UTR act: -7; STAT3 inh: 9

How did COc1cc(CNC(=O)c2cccc(COc3ccc(Cl)cc3)c2)cc(OC)c1 do in these assays?
NF-kB expr up: 1.9; STAT1 act: 107; STAT1 inh: -8; STAT3 act: 83; APP 5'UTR act: 139*; STAT3 inh: 19

How did Cc1nnc(SCC(=O)N(C)C2CCCCC2)s1 do in these assays?
NF-kB expr up: 1.3; STAT1 act: 106; STAT1 inh: -8; STAT3 act: 101; APP 5'UTR act: 16; STAT3 inh: 1

What do the screens show for `CCOC(=O)c1cnn(-c2ccccn2)c1N`?
NF-kB expr up: 1.8; STAT1 act: 122; STAT1 inh: -24; STAT3 act: 94; APP 5'UTR act: 47; STAT3 inh: 12

How did COc1ccc(Nc2oc(-c3ccccc3)nc2C#N)cc1 do in these assays?
NF-kB expr up: 1.8; STAT1 act: 132*; STAT1 inh: -39; STAT3 act: 99; APP 5'UTR act: 39; STAT3 inh: 6

How did COc1ccc(CCc2nc(-c3ccc(-n4cccc4)cc3)no2)cc1 do in these assays?
NF-kB expr up: 1.2; STAT1 act: 100; STAT1 inh: 0; STAT3 act: 88; APP 5'UTR act: 11; STAT3 inh: 23

How did CCCCCCCCNC(=O)c1cccnc1SCC(=O)Nc1ccccc1OC do in these assays?
NF-kB expr up: 1.1; STAT1 act: 94; STAT1 inh: 6; STAT3 act: 87; APP 5'UTR act: -7; STAT3 inh: 15

How did Cc1ccc(/C=C/C(=O)Nc2cc(C)on2)cc1 do in these assays?
NF-kB expr up: 2.4; STAT1 act: 133*; STAT1 inh: -36; STAT3 act: 90; APP 5'UTR act: 46; STAT3 inh: 15

How did O=C(O)CCCN1C(=O)C(=O)/C(=C(/O)c2ccccc2)C1/C=C/c1ccccc1 (stereo not drawn) do in these assays?
NF-kB expr up: 1.1; STAT1 act: 94; STAT1 inh: 5; STAT3 act: 101; APP 5'UTR act: 8; STAT3 inh: 0

Results for O=C(O)CSc1cccc[n+]1[O-] ?
NF-kB expr up: 1; STAT1 act: 97; STAT1 inh: 4; STAT3 act: 102; APP 5'UTR act: -2; STAT3 inh: -2

What do the screens show for `CCn1cnc2c(oc3ccccc32)c1=O`?
NF-kB expr up: 1.5; STAT1 act: 100; STAT1 inh: 1; STAT3 act: 102; APP 5'UTR act: 2; STAT3 inh: -2

How did Cc1ccc(NC(=O)CCSc2ccccn2)cc1 do in these assays?
NF-kB expr up: 3; STAT1 act: 142*; STAT1 inh: -48; STAT3 act: 92; APP 5'UTR act: 81; STAT3 inh: 12

Results for Cc1ccc(/C=N/NC(=O)c2csc3c2CCCC3)cc1 ?
NF-kB expr up: 3.8*; STAT1 act: 119; STAT1 inh: -21; STAT3 act: 105; APP 5'UTR act: -90; STAT3 inh: 2

How did OC(COCc1cccs1)CN1CCN(c2cccc(C(F)(F)F)c2)CC1 (stereo not drawn) do in these assays?
NF-kB expr up: 0.98; STAT1 act: 95; STAT1 inh: 5; STAT3 act: 100; APP 5'UTR act: -10; STAT3 inh: -1

Results for Nc1ccc(CN2CCOCC2)cc1 ?
NF-kB expr up: 0.92; STAT1 act: 109; STAT1 inh: -11; STAT3 act: 102; APP 5'UTR act: 15; STAT3 inh: -1

How did COc1ccc(NC(=O)CSc2ncnc3c2cnn3CCc2ccccc2)cc1 do in these assays?
NF-kB expr up: 1.5; STAT1 act: 102; STAT1 inh: -2; STAT3 act: 67; APP 5'UTR act: 2; STAT3 inh: 46*

What do the screens show for `COc1ccc(OC)c(Cc2nnc(CCC(=O)N3CCCCC3c3nccs3)o2)c1` (stereo not drawn)?
NF-kB expr up: 2.3; STAT1 act: 134*; STAT1 inh: -39; STAT3 act: 117; APP 5'UTR act: 35; STAT3 inh: -15

How did COc1ccc(-c2cc3nc4c(c(=O)n3[nH]2)CCC4)cc1 do in these assays?
NF-kB expr up: 2.6; STAT1 act: 122; STAT1 inh: -24; STAT3 act: 92; APP 5'UTR act: 12; STAT3 inh: 12

How did O=c1[nH]c2ccccc2nc1/C=C(\O)c1cccs1 do in these assays?
NF-kB expr up: 1.5; STAT1 act: 146*; STAT1 inh: -51; STAT3 act: 169*; APP 5'UTR act: 96; STAT3 inh: -84
